Source: PubChem BioAssay
Calls of active or inactive are those of the source.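 How the source made its calls, unless noted: active means duplicate-averaged activation above buffer control mean plus 5 SD of those controls; inactive means the rest.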

Key:
[1] = nonspecific flux increase, KCNQ1-free cells – parental CHO cells, counter-screen for KCNQ1 potentiator project (AID 493006); details: parental CHO-K1 cells, FluxOR thallium flux, at 10 µM; active compounds read high;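 on activation: fluorescence ratio of max minus min over baseline after K+ and Tl+ depolarization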
Procedure, shortened: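 Material: untransfected host CHO-K1 cells with FluxOR thallium dye. Timing: overnight 37 °C plating, 90 min RT dye, 20 min compound. Detection: kinetic FluxOR fluorescence, 10 s baseline, 110 s after stimulus. Read-out basis: max-minus-min fluorescence over baseline, percent of buffer-to-R-L3 span. Replicates: duplicate wells per compound, percent values averaged.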

[2] = target: Potassium voltage-gated channel subfamily KQT member 1 (Homo sapiens) (UniProt P51787); experiment: enhancement of KCNQ1 channel thallium flux – FluxOR thallium flux, CHO cells, duplicates, confirmation (AID 493007;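 active means potentiation averaged over duplicate wells exceeding buffer-only control mean by more than 3 SD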;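 on outcome: cells depolarized by a potassium plus thallium sulfate stimulus after compound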); details: KCNQ1 cell line, FluxOR thallium flux fluorescence, at 10 µM; active compounds read high, % of reference activator effect, buffer zero
Chain of Potassium voltage-gated channel subfamily KQT member 1 (Homo sapiens) (P51787 whole entry, looked up): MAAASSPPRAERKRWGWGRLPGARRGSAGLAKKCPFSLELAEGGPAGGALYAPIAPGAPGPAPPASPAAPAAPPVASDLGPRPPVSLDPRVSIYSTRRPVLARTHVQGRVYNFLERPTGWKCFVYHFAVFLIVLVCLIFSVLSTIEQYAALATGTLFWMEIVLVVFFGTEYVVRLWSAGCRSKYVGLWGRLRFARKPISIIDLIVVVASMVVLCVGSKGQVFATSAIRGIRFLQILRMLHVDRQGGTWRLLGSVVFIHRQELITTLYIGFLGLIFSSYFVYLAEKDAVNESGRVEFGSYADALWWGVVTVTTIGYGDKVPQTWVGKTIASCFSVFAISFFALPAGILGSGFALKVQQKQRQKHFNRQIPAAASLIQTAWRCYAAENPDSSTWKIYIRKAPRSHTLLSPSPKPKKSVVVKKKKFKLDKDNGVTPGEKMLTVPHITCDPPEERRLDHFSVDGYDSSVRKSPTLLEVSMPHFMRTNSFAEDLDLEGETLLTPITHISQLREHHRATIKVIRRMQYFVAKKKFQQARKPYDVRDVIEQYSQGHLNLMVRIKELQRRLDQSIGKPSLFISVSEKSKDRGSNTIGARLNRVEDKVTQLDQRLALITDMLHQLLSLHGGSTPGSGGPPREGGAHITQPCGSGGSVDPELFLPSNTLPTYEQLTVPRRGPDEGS
Procedure, shortened: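 Test system – KCNQ1-expressing CHO cell line · Incubation – FluxOR dye loading 90 min, compound exposure 20 min, room temperature · Detection – FluxOR Tl+ flux fluorescence, 10 s baseline plus 110 s recording · Controls – buffer-only wells as 0% and R-L3 activator as 100%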

[3] = target: Potassium voltage-gated channel subfamily KQT member 2 (Rattus norvegicus) (UniProt O88943); experiment: KCNQ2 thallium flux enhancement – KCNQ2-CHO-K1 cells, selectivity assay for KCNQ1 potentiator project (AID 493009;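 active means mean duplicate potentiation above the buffer control mean plus 5 SD of buffer wells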;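 further: assay conditions were tuned for KCNQ1 rather than KCNQ2 modulators; signal is max minus min fluorescence divided by baseline after thallium stimulus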); details: FluxOR thallium flux fluorescence, at 10 µM; active compounds read high, scaled: buffer 0, activator control 100
Chain of Potassium voltage-gated channel subfamily KQT member 2 (Rattus norvegicus) (O88943 whole entry, looked up): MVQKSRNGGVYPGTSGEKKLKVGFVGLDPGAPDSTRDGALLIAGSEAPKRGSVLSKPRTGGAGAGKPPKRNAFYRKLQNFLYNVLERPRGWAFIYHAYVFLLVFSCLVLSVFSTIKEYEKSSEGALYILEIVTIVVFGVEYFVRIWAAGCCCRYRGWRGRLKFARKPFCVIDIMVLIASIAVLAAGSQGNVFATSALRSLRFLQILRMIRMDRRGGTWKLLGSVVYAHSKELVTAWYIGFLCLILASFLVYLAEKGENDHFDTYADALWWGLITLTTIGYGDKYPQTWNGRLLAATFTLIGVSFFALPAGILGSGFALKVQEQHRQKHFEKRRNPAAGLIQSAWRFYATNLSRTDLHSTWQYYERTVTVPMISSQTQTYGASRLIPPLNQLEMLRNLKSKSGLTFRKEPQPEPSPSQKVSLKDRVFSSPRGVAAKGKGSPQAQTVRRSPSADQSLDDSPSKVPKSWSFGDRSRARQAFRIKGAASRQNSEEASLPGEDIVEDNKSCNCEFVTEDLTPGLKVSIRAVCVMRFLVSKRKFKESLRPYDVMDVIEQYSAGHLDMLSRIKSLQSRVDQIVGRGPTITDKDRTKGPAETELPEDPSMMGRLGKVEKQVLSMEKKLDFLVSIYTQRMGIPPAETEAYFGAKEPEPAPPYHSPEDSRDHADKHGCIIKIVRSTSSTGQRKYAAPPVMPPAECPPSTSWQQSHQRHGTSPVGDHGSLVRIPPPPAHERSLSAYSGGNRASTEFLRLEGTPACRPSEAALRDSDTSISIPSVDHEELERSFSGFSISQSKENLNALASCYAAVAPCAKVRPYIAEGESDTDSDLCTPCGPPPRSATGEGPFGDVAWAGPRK

[4] = target: Potassium voltage-gated channel subfamily KQT member 1 (Homo sapiens) (UniProt P51787); experiment: KCNQ1 activators by electrophysiology – IonWorks patch clamp, KCNQ1-CHO cells, orthogonal assay for KCNQ1 potentiator project, confirmation (AID 493184;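 active means current rise at least 3 SD above the untreated control mean in each of two repeat wells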;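 on current potentiation: percent change of the same well's current before compound addition so 0% = no change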); details: automated patch clamp current, at 10 µM; active compounds read high
Procedure, shortened: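 Read-out: Percent current increase versus pre-compound level | Assay system: CHO cells carrying KCNQ1 | Measured by: Automated perforated-patch electrophysiology | Medium: External bath solution at pH 7.4 | Dosing: One dose, 10 µM final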

SMILES | activation [1] | potentiation [2] | potentiation [3] | outcome [4] | outcome [1] | outcome [2] | outcome [3] | current potentiation [4]
CC1Cc2ccccc2N1C(=S)NC(=O)c1ccc(Cl)cc1Cl (centres undefined) | 214% (active) | 91.5% (active) | 248% (active) | inactive | – | – | – | –
O=C(Cc1cccs1)N=Nc1c(O)[nH]c2ccc(Br)cc12 | – | – | – | inactive | inactive | inactive | inactive | –
COc1ccc(-n2nc(C(=O)NCC(=O)N3CCC(C(N)=O)CC3)c3ccccc3c2=O)cc1 | – | – | – | inactive | inactive | inactive | inactive | –
Cc1cc(C)nc(CCNC(=O)c2cc(COc3ccccc3)on2)n1 | – | – | – | inactive | inactive | inactive | inactive | –
Cc1cc(C)c(NC(=O)c2cn3c4c(c(N5CCN(C)CC5)c(F)cc4c2=O)OCC3C)c(C)c1 (centres undefined) | – | – | – | inactive | inactive | inactive | inactive | –
COc1cc(OC)cc(C(=O)NC(=S)N(Cc2ccccc2)C(C)C)c1 | 294% (active) | 150% (active) | 380% (active) | inactive | – | – | – | –
CCN(CC)CCCNC(=O)c1[nH]c2ccccc2c1Sc1ccc(Cl)cc1 | – | 73% (active) | – | – | inactive | – | inactive | 29.6% (active)
Cc1[nH]n(-c2ccc(Cl)cc2)c(=O)c1/C=N/c1nnc(-c2ccccc2)s1 | 678% (active) | 182% (active) | 466% (active) | inactive | – | – | – | –
CC(=O)c1ccc(OCc2cc(C(=O)N(C)Cc3nc4c(C)cccc4[nH]3)no2)cc1 | – | 18% (active) | – | inactive | inactive | – | inactive | –
Cc1ccc(F)cc1S(=O)(=O)NCc1ccc(N2CCN(C)CC2)cc1 | – | – | – | inactive | inactive | inactive | inactive | –
CCc1ccc(/C=N/NC(=O)Cc2cccn2C)cc1 | – | – | – | inactive | inactive | inactive | inactive | –
S=c1nc(-c2ccccc2)[nH]c2ccccc12 | 316% (active) | 110% (active) | 294% (active) | inactive | – | – | – | –
O=C(O)CSc1cc(NS(=O)(=O)c2ccc(Br)cc2)c2ccccc2c1O | – | – | – | inactive | inactive | inactive | inactive | –
CC(=O)Oc1c(-c2ccco2)oc2ccccc2c1=O | 216% (active) | 31% (active) | 244% (active) | inactive | – | – | – | –
S=c1nc2ccccc2c2nc(-c3ccccc3)[nH]n12 | – | – | – | inactive | inactive | inactive | inactive | –
CCCCN(CCCC)c1cn[nH]c(=O)c1Cl | – | – | – | inactive | inactive | inactive | inactive | –
COc1cccc(-c2cn(-c3cccc(C(F)(F)F)c3)c(=S)[nH]2)c1 | – | – | – | inactive | inactive | inactive | inactive | –
Cn1ncc([N+](=O)[O-])c1C(=O)N/N=C/c1ccc(F)cc1 | – | – | – | inactive | inactive | inactive | inactive | –
Cn1ncc2c(O/N=C(\N)c3ccc(C(F)(F)F)cc3)ncnc21 | – | – | – | inactive | inactive | inactive | inactive | –
Cc1cc(S(=O)(=O)N2CCOCC2)ccc1OCC(=O)NCc1ccccn1 | – | – | – | inactive | inactive | inactive | inactive | –
COc1ccc(NC(=O)CCCSc2nc(-c3ccco3)cc(C(F)(F)F)n2)cc1OC | – | – | – | inactive | inactive | inactive | inactive | –

SMILES | activation [1] | potentiation [2] | potentiation [3] | outcome [4] | outcome [1] | outcome [2] | outcome [3] | current potentiation [4]
COc1ccccc1NS(=O)(=O)c1cc(NC(=O)c2cnccn2)ccc1N1CCOCC1 | 222% (active) | 54% (active) | 248% (active) | inactive | – | – | – | –
C=CCn1c(O)c(N=NC(=S)Nc2cccc(OC)c2)c2ccccc21 | 186% (active) | 85.5% (active) | 271% (active) | inactive | – | – | – | –
CCc1ccc(NC(=O)C(=O)NNC(=O)c2ccc(OC)cc2)cc1 | 326% (active) | 149% (active) | 367% (active) | inactive | – | – | – | –
CCc1nc2sc3c(=O)[nH]cnc3c2c2c1CSC(C)(C)C2 | – | – | – | inactive | inactive | inactive | inactive | –
CCOC(=O)c1c(NC(=O)C(C)N2CCN(C(=O)c3ccco3)CC2)sc2c1CCCC2 (centres undefined) | – | 53% (active) | 160% (active) | inactive | inactive | – | – | –
C/C(N)=C(/C#N)C(=O)CSc1nc2ccccc2c(=O)n1Cc1ccc(F)cc1 | 178% (active) | 48.5% (active) | 194% (active) | inactive | – | – | – | –
COc1ccc(/C=C2\SC(=S)N(NS(=O)(=O)c3ccc(C)cc3)C2=O)c(OC)c1 | 138% (active) | 77.5% (active) | 261% (active) | – | – | – | – | 20.6% (active)
CCNC(=S)Nc1scc(-c2ccccc2)c1C(=O)OCC | 254% (active) | 44% (active) | 214% (active) | inactive | – | – | – | –
Cc1cccc(C(=O)Oc2csc(=S)n2C(=O)c2cccc(C)c2)c1 | 139% (active) | 27% (active) | 158% (active) | inactive | – | – | – | –
Cc1ccc(-c2nc3ccccc3o2)cc1NC(=S)NC(=O)c1cc2ccccc2o1 | – | 21.5% (active) | – | inactive | inactive | – | inactive | –
COC(=O)c1ccc(C(=O)NC(=S)Nc2nc3c(s2)CCCC3)cc1 | 210% (active) | 169% (active) | 411% (active) | inactive | – | – | – | –
O=c1c(O)c(-c2ccc3c(c2)OCO3)oc2ccccc12 | – | 41.5% (active) | 162% (active) | inactive | inactive | – | – | –
O=C1CN(c2nc(-c3cccs3)nc3sc4c(c23)CCCC4)CCN1 | 259% (active) | 415% (active) | 492% (active) | inactive | – | – | – | –
COC(=O)c1c(NS(=O)(=O)Cc2ccccc2)sc2c1CCCC2 | 196% (active) | 136% (active) | 186% (active) | inactive | – | – | – | –
CCCCNC(=S)NC(=O)c1ccc([N+](=O)[O-])cc1 | 168% (active) | 29% (active) | 190% (active) | inactive | – | – | – | –
Cc1ccc(NC(=S)NC(=O)c2cncc(Br)c2)cc1Cl | 323% (active) | 246% (active) | 449% (active) | inactive | – | – | – | –
CC(=O)c1c(-c2ccccc2)c2cc([N+](=O)[O-])ccc2[nH]c1=O | – | – | – | inactive | inactive | inactive | inactive | –
COc1cccc(C(=O)NNC(=O)C(=O)Nc2ccc(C)cc2)c1 | 206% (active) | 92% (active) | 308% (active) | inactive | – | – | – | –
COc1cccc(Oc2cnc(N)nc2-c2ccc(OC)cc2O)c1 | – | – | – | inactive | inactive | inactive | inactive | –
CC(C)[N+]1(C)[C@@H]2CC[C@H]1CC(OC(=O)C(CO)c1ccccc1)C2 (some centres undefined) | – | – | – | inactive | inactive | inactive | inactive | –
Cc1cccc(CNC(=O)C2CCCN(c3nn4c(=O)cc(C)nc4s3)C2)c1 (centres undefined) | – | – | – | inactive | inactive | inactive | inactive | –

SMILES | activation [1] | potentiation [2] | potentiation [3] | outcome [4] | outcome [1] | outcome [2] | outcome [3] | current potentiation [4]
CCc1nccn1S(=O)(=O)c1ccc2ccc(C)cc2c1 | – | – | – | inactive | inactive | inactive | inactive | –
Cc1ccc2nc(NC(=S)NC(=O)c3cccs3)sc2c1 | 168% (active) | 66% (active) | 158% (active) | inactive | – | – | – | –
CCOc1ccc(NC(=O)Cn2sc3nc(C)cc(C)c3c2=O)cc1 | 142% (active) | – | – | inactive | – | inactive | inactive | –
CC(C)C1=NN(C(=O)c2ccccc2)C(O)(C(C)(C)C)C1 (centres undefined) | – | – | – | inactive | inactive | inactive | inactive | –
O=c1c2cc(Cl)ccc2nc(-c2ccc([N+](=O)[O-])cc2)n1O | 445% (active) | 193% (active) | 456% (active) | inactive | – | – | – | –
NC(=O)CSc1nnc(-c2ccccc2Br)n1-c1cccc(C(F)(F)F)c1 | – | 43.5% (active) | – | inactive | inactive | – | inactive | –
Cc1cc([N+](=O)[O-])ccc1-c1ccc(C2Nc3ccccc3C(=O)N2O)o1 (centres undefined) | 174% (active) | 18.5% (active) | 158% (active) | inactive | – | – | – | –
O=C(COC(=O)C12CC3CC(CC(C3)C1)C2)NCCCc1ccccc1 | – | – | – | inactive | inactive | inactive | inactive | –
CC(=O)Nc1ccc(NC(=O)c2cccc(C(=O)OC(C)C)n2)cc1 | – | – | – | inactive | inactive | inactive | inactive | –
O=C1CC(c2ccccc2)CC(O)=C1C=Nc1ccc(O)cc1 (centres undefined) | – | – | – | inactive | inactive | inactive | inactive | –
Cc1sc(N/N=C/c2ccco2)nc1-c1ccccc1 | – | – | – | inactive | inactive | inactive | inactive | –
O=C(Nc1nc2c(F)cc(F)cc2s1)C1COc2ccccc2O1 (centres undefined) | 142% (active) | 68.5% (active) | 194% (active) | inactive | – | – | – | –
Cc1cc(Nc2cc(N3CCN(C)CC3)nc(Sc3ccc(NC(=O)C4CC4)cc3)n2)n[nH]1 | 140% (active) | 30% (active) | 144% (active) | inactive | – | – | – | –
O=C(O)C1C2CCC(O2)C1C(=O)NCCC1=CCCCC1 (centres undefined) | – | – | – | inactive | inactive | inactive | inactive | –
COC(=O)C1=C(C)NC(C)=C(C(=O)OC)C1c1ccccc1[N+](=O)[O-] | – | – | – | inactive | inactive | inactive | inactive | –
CC(C)Cc1c2c([nH]c(=S)c1C#N)CCCC2 | – | – | 143% (active) | inactive | inactive | inactive | – | –
S=c1nc(-c2ccccc2)[nH]n1-c1ccccc1 | 504% (active) | 210% (active) | 532% (active) | inactive | – | – | – | –
O=C(CN(Cc1ccccc1Cl)C(=O)c1csnn1)NC1CCCC1 | – | – | – | inactive | inactive | inactive | inactive | –
CN1CCC(Oc2ccccc2Sc2ccc(C(F)(F)F)cc2)CC1 | – | – | – | inactive | inactive | inactive | inactive | –
